In ChEMBL document CHEMBL3868583, “6-Aryl substituted 4-(4-cyanomethyl) phenylamino quinazolines as a new class of isoform-selective PI3K-alpha inhibitors” (Eur J Med Chem, 2016):

Experiments:
[1] = Cytotoxicity against human PC3 cells assessed as cell growth inhibition after 12 hrs by MTT assay; type: functional; settings: PC-3, 12 h
[2] = Downregulation of PI3Kalpha expression in human PC3 cells at 30 uM by Western blot analysis; type: functional, cell-based; settings: PC-3
Method in brief: (§1)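 MCF-7 or PC-3 cells (2 × 10^6) treated with compound, lysed (1 × 10^6 cells) in cold NP-40 buffer with protease inhibitors 30 min on ice, 12,000 g 10 min 4 °C. 50 µg protein per lane on SDS-PAGE, PVDF transfer, 5% milk block, primary antibody 2 h, HRP secondary 1 h, ECL on film; β-actin internal control.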

[3] = Downregulation of PI3Kdelta expression in human PC3 cells at 30 uM by Western blot analysis; type: functional, cell-based; settings: PC-3; method in brief: as §1
[4] = molecular target: T1, Phosphatidylinositol 4,5-bisphosphate 3-kinase catalytic subunit alpha isoform (Homo sapiens, UniProt P42336); assay: Inhibition of PI3Kalpha in human PC3 cells assessed as suppression of akt phosphorylation at Ser-473 residue at 30 uM Western blot analysis; type: cell-based; settings: PC-3
T1 sequence (P42336 whole entry, canonical isoform): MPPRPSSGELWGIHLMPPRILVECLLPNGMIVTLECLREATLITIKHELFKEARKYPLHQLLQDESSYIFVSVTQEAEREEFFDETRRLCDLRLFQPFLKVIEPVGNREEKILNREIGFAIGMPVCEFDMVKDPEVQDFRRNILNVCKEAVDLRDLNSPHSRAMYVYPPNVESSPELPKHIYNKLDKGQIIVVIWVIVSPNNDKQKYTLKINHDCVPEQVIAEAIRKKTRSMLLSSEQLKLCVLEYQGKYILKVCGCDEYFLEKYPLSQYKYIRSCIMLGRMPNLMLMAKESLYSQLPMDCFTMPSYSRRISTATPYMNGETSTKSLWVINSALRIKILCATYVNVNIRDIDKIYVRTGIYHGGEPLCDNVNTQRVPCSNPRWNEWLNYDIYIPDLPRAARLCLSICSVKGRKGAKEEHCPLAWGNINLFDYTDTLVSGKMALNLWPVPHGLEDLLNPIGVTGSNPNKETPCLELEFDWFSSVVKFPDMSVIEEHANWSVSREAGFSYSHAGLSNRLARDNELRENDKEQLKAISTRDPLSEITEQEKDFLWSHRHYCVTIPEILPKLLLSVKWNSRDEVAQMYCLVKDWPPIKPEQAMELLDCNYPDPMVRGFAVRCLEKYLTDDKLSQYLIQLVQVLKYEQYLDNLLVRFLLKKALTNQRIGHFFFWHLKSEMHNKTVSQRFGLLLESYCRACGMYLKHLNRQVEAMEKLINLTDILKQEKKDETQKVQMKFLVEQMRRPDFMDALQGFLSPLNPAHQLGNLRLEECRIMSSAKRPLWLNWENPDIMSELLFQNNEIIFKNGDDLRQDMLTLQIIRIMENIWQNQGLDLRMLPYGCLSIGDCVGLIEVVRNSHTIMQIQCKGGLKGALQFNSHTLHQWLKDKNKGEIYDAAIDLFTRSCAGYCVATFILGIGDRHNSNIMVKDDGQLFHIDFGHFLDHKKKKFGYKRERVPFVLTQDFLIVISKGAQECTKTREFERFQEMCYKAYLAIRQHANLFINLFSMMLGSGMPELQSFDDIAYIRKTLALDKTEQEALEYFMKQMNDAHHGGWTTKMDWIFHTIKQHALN

PC-3 [5] = assay: Induction of cell cycle arrest in human PC3 cells assessed as apoptotic cells at 10 uM after 24 hrs by propidium iodide-staining based FACS analysis (reference value: 2 %); type: functional
Method in brief: (§2)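 PC-3 cells exposed 24 h at indicated concentrations, pelleted, fixed overnight in ice-cold 70% ethanol at 4 °C, RNase 0.2 mg/mL at 37 °C 1 h, propidium iodide 10 µg/mL 30 min in dark; 10,000 events acquired (FL2-A vs FL2-W); DNA histograms modelled for apoptotic (sub-G1), G1, S and G2-M fractions.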

PC-3 [6] = assay: Induction of cell cycle arrest in human PC3 cells assessed as accumulation at G1 phase at 10 uM after 24 hrs by propidium iodide-staining based FACS analysis (reference value: 39 %); type: functional
Method in brief: (§3)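 MCF-7 or PC-3 cells treated at indicated concentrations for 24 h, pelleted, PBS-washed, fixed in ice-cold 70% ethanol overnight at 4 °C. RNase 0.2 mg/mL 1 h at 37 °C, propidium iodide 10 µg/mL 30 min dark. 10,000 events (FL2-A vs FL2-W) by flow cytometry; fractions in apoptosis/sub-G1, G1, S, G2-M.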

PC-3 [7] = assay: Induction of cell cycle arrest in human PC3 cells assessed as apoptotic cells at 20 uM after 24 hrs by propidium iodide-staining based FACS analysis (reference value: 2 %); type: functional; method in brief: as §2
PC-3 [8] = assay: Induction of cell cycle arrest in human PC3 cells assessed as accumulation at G1 phase at 20 uM after 24 hrs by propidium iodide-staining based FACS analysis (reference value: 39 %); type: functional; method in brief: as §3
PC-3 [9] = assay: Induction of cell cycle arrest in human PC3 cells assessed as accumulation at G2 phase at 20 uM after 24 hrs by propidium iodide-staining based FACS analysis (reference value: 17 %); type: functional; method in brief: as §3
PC-3 [10] = assay: Induction of cell cycle arrest in human PC3 cells assessed as apoptotic cells at 30 uM after 24 hrs by propidium iodide-staining based FACS analysis (reference value: 2 %); type: functional; method in brief: as §2
PC-3 [11] = assay: Induction of apoptosis in human PC3 cells assessed as loss of mitochondrial membrane potential at 10 uM after 24 hrs by rhodamine-123-staining based FACS analysis (reference value: 5 % ); type: functional
Method in brief: (§4)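 Cells (MCF-7 or PC-3) exposed to indicated concentrations for 24 h; rhodamine-123 (5 µM) added 1 h before end. Cells collected, PBS-washed; fluorescence of 10,000 events read in FL-1 by flow cytometry, loss of mitochondrial potential scored as decreased intensity.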

PC-3 [12] = assay: Induction of apoptosis in human PC3 cells assessed as loss of mitochondrial membrane potential at 30 uM after 24 hrs by rhodamine-123-staining based FACS analysis (reference value: 5 % ); type: functional; method in brief: as §4
Mus musculus [13] = assay: Toxicity in Swiss mouse implanted with Swiss mouse EAC cells assessed as body weight at 70 mg/kg, ip administered for 1 to 9 days measured on day 1 (reference value: 22.8 g); type: organism-based, Ehrlich; settings: in vivo
[14] = Downregulation of PI3Kalpha expression in human MCF7 cells at 30 uM by Western blot analysis; type: functional, cell-based; method in brief: as §1
[15] = Downregulation of PI3Kdelta expression in human MCF7 cells at 30 uM by Western blot analysis; type: functional, cell-based; method in brief: as §1
MCF7 [16] = assay: Induction of cell cycle arrest in human MCF7 cells assessed as accumulation at G2 phase at 10 uM after 24 hrs by propidium iodide-staining based FACS analysis (reference value: 20 %); type: functional; method in brief: as §3
MCF7 [17] = assay: Induction of cell cycle arrest in human MCF7 cells assessed as apoptotic cells at 20 uM after 24 hrs by propidium iodide-staining based FACS analysis (reference value: 8 %); type: functional; method in brief: as §3
MCF7 [18] = assay: Induction of cell cycle arrest in human MCF7 cells assessed as accumulation at G1 phase at 30 uM after 24 hrs by propidium iodide-staining based FACS analysis (reference value: 50 %); type: functional; method in brief: as §3
Mus musculus [19] = assay: Toxicity in Swiss mouse implanted with Swiss mouse EAC cells assessed as body weight at 25 mg/kg, ip administered for 1 to 9 days measured on day 5 (reference value: 26.2 g); type: organism-based, Ehrlich; settings: in vivo
Mus musculus [20] = assay: Toxicity in Swiss mouse implanted with Swiss mouse EAC cells assessed as mortality at 25 mg/kg, ip administered for 1 to 9 days measured on day 12; type: organism-based, Ehrlich; settings: in vivo
Method in brief: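 1×10^7 EAC cells injected intraperitoneally into Swiss mice on day 0. Mice randomized next day: treated groups n=7, saline control n=10 (0.2 ml i.p.). Dosing i.p. days 1–9. Sacrifice on day 12; ascitic fluid collected from the peritoneal cavity. % tumor growth inhibition from total tumor cell count versus control. Body weight and mortality tracked.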

Mus musculus [21] = assay: Toxicity in Swiss mouse implanted with Swiss mouse EAT cells assessed as body weight at 15 mg/kg, ip administered for 1 to 9 days measured on day 1 (reference value: 21.6 g); type: organism-based; settings: in vivo
Mus musculus [22] = assay: Toxicity in Swiss mouse implanted with Swiss mouse EAT cells assessed as body weight at 25 mg/kg, ip administered for 1 to 9 days measured on day 1 (reference value: 21.6 g); type: organism-based; settings: in vivo
Mus musculus [23] = assay: Toxicity in Swiss mouse implanted with Swiss mouse EAT cells assessed as body weight at 15 mg/kg, ip administered for 1 to 9 days measured on day 5 (reference value: 22.6 g); type: organism-based; settings: in vivo
Mus musculus [24] = assay: Toxicity in Swiss mouse implanted with Swiss mouse EAT cells assessed as body weight at 25 mg/kg, ip administered for 1 to 9 days measured on day 5 (reference value: 22.6 g); type: organism-based; settings: in vivo
Mus musculus [25] = assay: Toxicity in Swiss mouse implanted with Swiss mouse EAT cells assessed as body weight at 15 mg/kg, ip administered for 1 to 9 days measured on day 9 (reference value: 22.8 g); type: organism-based; settings: in vivo
Mus musculus [26] = assay: Toxicity in Swiss mouse implanted with Swiss mouse EAT cells assessed as mortality at 25 mg/kg, ip administered for 1 to 9 days measured on day 9 and 13; type: organism-based; settings: in vivo
Method in brief: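 EAC cells harvested from 8–10-day ascitic Swiss mice; 1×10^7 cells injected intramuscularly into right thigh of Swiss male mice on day 0. Randomized next day: treated n=7, saline control n=10 (0.2 ml i.p.). Dosing i.p. days 1–9. […] Body weight and mortality tracked.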

[27] = molecular target: T1, Phosphatidylinositol 4,5-bisphosphate 3-kinase catalytic subunit alpha isoform; settings: MCF7, 30 uM

N#CCc1ccc(Nc2ncnc3ccc(-c4cncc5ccccc45)cc23)cc1
GI50 [1]: 189 µM
Activity [2]: 100%
Activity [3]: 32%
inhibition [4]: 50%
Activity (PC-3 [5]): 4%
Activity (PC-3 [6]): 44%
Activity (PC-3 [7]): 10%
Activity (PC-3 [8]): 65%
Activity (PC-3 [9]): 9%
Activity (PC-3 [10]): 25%
Activity (PC-3 [11]): 8%
Activity (PC-3 [12]): 18%
Activity (Mus musculus [13]): 21.42 g

N#CCc1ccc(Nc2ncnc3ccc(-c4ccc5[nH]ccc5c4)cc23)cc1
Activity [14]: 44%
Activity [15]: 30%
Activity (MCF7 [16]): 1%
Activity (MCF7 [17]): 12%
Activity (MCF7 [18]): 44%
Activity (Mus musculus [19]): 22 g
Activity (Mus musculus [20]): Non-Toxic
Activity (Mus musculus [21]): 19.85 g
Activity (Mus musculus [22]): 20.14 g
Activity (Mus musculus [23]): 20 g
Activity (Mus musculus [24]): 20.61 g
Activity (Mus musculus [25]): 20.71 g
Activity (Mus musculus [26]): Non-Toxic
inhibition [27]: 80%
